Laboratory results published in ChEMBL document CHEMBL4138248, “Discovery of naphtho[1,2-d]oxazole derivatives as potential anti-HCV agents through inducing heme oxygenase-1 expression” (Eur J Med Chem, 2018).

Assays:
[1] = Cytotoxicity against human Ava5 cells assessed as cell viability at 20 uM after 72 hrs by XTT assay relative to control; assay type: cell-based; conditions: read-out: Activity
Procedure, shortened: (§1)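 XTT viability assay run alongside the antiviral assays. Ava5 cells were plated at 5×10^3 per well and exposed to 20 or 200 μM for 72 h at 37 °C in humidified 5% CO₂. Viability is expressed as % of untreated cells.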

[2] = Cytotoxicity against human Ava5 cells assessed as cell viability at 200 uM after 72 hrs by XTT assay relative to control; assay type: cell-based; conditions: read-out: Activity; procedure, shortened: as §1
Hepatitis C virus [3] = assay: Antiviral activity against HCV infected in human Ava5 cells assessed as inhibition of viral RNA replication at 20 uM after 3 days by RT-qPCR method relative to control; assay type: functional, Hepacivirus hominis; conditions: Ava5, 72 h
Procedure, shortened: (§2)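 Ava5 replicon cells were exposed to 5 or 20 μM for 3 days, starting from 10 mM DMSO stocks diluted in medium. HCV RNA was quantified by RT-qPCR against gapdh and expressed as % inhibition relative to untreated control. Ribavirin was the reference drug. Mean ± SD of three independent experiments.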

Hepatitis C virus [4] = assay: Antiviral activity against HCV infected in human Ava5 cells assessed as inhibition of viral RNA replication at 5 uM after 3 days by RT-qPCR method relative to control; assay type: functional, Hepacivirus hominis; conditions: Ava5, 72 h; procedure, shortened: as §2
[5] = Selectivity index, ratio of CC50 for human Ava5 cells to IC50 for HCV; assay type: toxicity; conditions: read-out: Ratio CC50/IC50
Procedure, shortened: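 SI = CC50/IC50. CC50 comes from 72 h XTT in […] Ava5 cells. IC50 is the concentration giving 50% inhibition of HCV, measured by RT-qPCR after 3 days in Ava5 cells.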

Hepatitis C virus [6] = assay: Antiviral activity against HCV infected in human Ava5 cells assessed as inhibition of viral RNA replication after 3 days by RT-qPCR method; assay type: functional, organism-based, Hepacivirus hominis; conditions: Ava5, 72 h
Procedure, shortened: (§3)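 Ava5 cells (Huh-7 hepatoma cells carrying an HCV replicon, grown in DMEM/10% FBS with 1 mg·mL⁻¹ G418) were treated for 3 days with a range of concentrations. HCV RNA was measured by RT-qPCR and normalized to cellular gapdh mRNA. Values are mean ± SD of three independent experiments, each in triplicate.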

[7] = Cytotoxicity against human Ava5 cells assessed as decrease in cell viability after 72 hrs by XTT assay; assay type: cell-based
Procedure, shortened: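 XTT assay on […] Ava5 cells at 5×10^3 per well with serial dilutions for 72 h at 37 °C in 5% CO₂. CC50 is the concentration giving 50% growth inhibition.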

Hepatitis C virus [8] = assay: Antiviral activity against HCV infected in human Huh7 cells assessed as inhibition of viral RNA replication after 3 days by RT-qPCR method; assay type: functional, organism-based, Hepacivirus hominis; conditions: Huh-7, 72 h
Hepatitis C virus [9] = assay: Antiviral activity against HCV Con1 infected in human Ava5 cells assessed as inhibition of viral RNA replication after 3 days by RT-qPCR method; assay type: functional, organism-based, Hepacivirus hominis; conditions: isolate Con1, Ava5, 72 h; procedure, shortened: as §3

Compound	viability at 72 h, 20 µM [1] [%]	viability at 72 h, 200 µM [2] [%]	inhibition at 20 µM (Hepatitis C virus [3]) [%]	inhibition at 5 µM (Hepatitis C virus [4]) [%]	selectivity ratio [5]	IC50 (Hepatitis C virus [6]) [µM]	CC50 at 72 h [7] [µM]	EC50 (Hepatitis C virus [8]) [µM]	EC50 (Hepatitis C virus [9]) [µM]
Clc1ccc(Nc2cc3oc(-c4ccccc4)nc3c3ccccc23)cc1	107	93	3.53	1.2					
Clc1ccc(Nc2cc3oc(-c4ccc(Cl)cc4)nc3c3ccccc23)cc1	60.2	27.5	55.2	8.1	4.71	17.8	83.7		
CN(c1ccccc1)c1cc2oc(-c3ccco3)nc2c2ccccc12	88.8	40.6	3.54	2.9					
COc1ccc(N(C)c2cc3oc(-c4ccccc4)nc3c3ccccc23)cc1	83.6	27.5	3.51	3.4					
c1ccc(Nc2cc3oc(-c4ccccc4)nc3c3ccccc23)cc1	87	25.5	4.28	3.51					
COc1ccc(N(C)c2cc3oc(-c4ccco4)nc3c3ccccc23)cc1	49.5	32.3	31.5	2.5					
COc1ccc(Nc2cc3oc(-c4ccc(OC)cc4)nc3c3ccccc23)cc1	63.4	28.5	5.6	3.2					
COc1ccc(N(C)c2cc3oc(-c4ccc(Cl)cc4)nc3c3ccccc23)cc1	94.7	29.6	2.65	2.4					
COc1cc(NCc2cc3ccccc3oc2=O)cc(OC)c1OC								12	
Clc1ccc(Nc2cc3oc(-c4ccco4)nc3c3ccccc23)cc1	83.5	28.9	4.51	3.2					
COc1ccc(-c2nc3c(cc(Nc4ccc(Cl)cc4)c4ccccc43)o2)cc1	83.7	23.4	8.5	4.5					
c1ccc(Nc2cc3oc(-c4ccco4)nc3c3ccccc23)cc1	81.2	31.5	2.53	1.8					
CN(c1ccc(Cl)cc1)c1cc2oc(-c3ccc(Cl)cc3)nc2c2ccccc12	86.4	30.2	2.56	1.1					
COc1ccc(-c2nc3c(cc(N(C)c4ccccc4)c4ccccc43)o2)cc1	69.2	54	3.21	2.5					
NC(=O)c1ncn([C@@H]2O[C@H](CO)[C@@H](O)[C@H]2O)n1 [RIBAVIRIN]	71.4	26.8	65.7	31.2	8.08	13.2	106		
CN(c1ccccc1)c1cc2oc(-c3ccccc3)nc2c2ccccc12	82.3	25.5	2.31	1.5					
COc1ccc(-c2nc3c(cc(N(C)c4ccc(Cl)cc4)c4ccccc43)o2)cc1	107	93	6.5	2.5					
Clc1ccc(-c2nc3c(cc(Nc4ccccc4)c4ccccc43)o2)cc1	99.9	62.4	3.33	2.5					
COc1ccc(Nc2cc3oc(-c4ccccc4)nc3c3ccccc23)cc1	92.7	37.1	86.7	75.5	48.4	3.27	158		
CN(c1ccc(Cl)cc1)c1cc2oc(-c3ccco3)nc2c2ccccc12	73	26.5	3.12	2.7					
CN(c1ccccc1)c1cc2oc(-c3ccc(Cl)cc3)nc2c2ccccc12	94.7	29.6	5.12	4.2					
COc1ccc(Nc2cc3oc(-c4ccc(Cl)cc4)nc3c3ccccc23)cc1	103	98.2	35.6	3.2					
COc1ccc(-c2nc3c(cc(N(C)c4ccc(OC)cc4)c4ccccc43)o2)cc1	73.6	56.3	8.5	5.6					
CN(c1ccc(Cl)cc1)c1cc2oc(-c3ccccc3)nc2c2ccccc12	81	25.5	1.21	1.2					
COc1ccc(-c2nc3c(cc(Nc4ccccc4)c4ccccc43)o2)cc1	86.3	68.5	5.31	3.7					
Cc1ccc2nc(Nc3ccc([N+](=O)[O-])cc3)sc2c1									8
